According to ChEMBL document CHEMBL3271980, “Synthesis and some pharmacological properties of oxytocin analogues having L-thiazolidine-4-carboxylic acid in position 7” (1976):

Legend:
Type in all cases: functional
Rattus norvegicus [1] = organism: Rattus norvegicus; assay: Effect on rat uterus activity relative to bradykinin
Rattus norvegicus [2] = organism: Rattus norvegicus; assay: Effect on rat blood pressure relative to bradykinin
Gallus gallus = assay: Induction of vasodepressor activity in conscious chicken
Procedure, shortened: (§1)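 Purified analogues assayed for oxytocic, avian vasodepressor and rat pressor activity. Potency was measured against the U.S.P. posterior pituitary reference standard using a four-point assay design.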

Rattus norvegicus [3] = organism: Rattus norvegicus; assay: Effect on pressor activity in rat; procedure, shortened: as §1
[4] = Induction of oxytocic activity in rat uterus; procedure, shortened: as §1

Structure (SMILES) | Activity (Rattus norvegicus [1]) [%] | Activity (Rattus norvegicus [2]) [%] | Activity (Gallus gallus) [U/mg] | Activity (Rattus norvegicus [3]) [U/mg] | Activity [4] [U/mg]
N=C(N)NCCC[C@H](NC(=O)[C@H](Cc1ccccc1)NC(=O)[C@@H]1CCCN1C(=O)[C@H](CO)NC(=O)[C@H](Cc1ccccc1)NC(=O)CNC(=O)[C@@H]1CSCN1C(=O)[C@@H]1CCCN1C(=O)[C@@H](N)CCCNC(=N)N)C(=O)O | 46 | 26 |  |  | 
CC[C@H](C)[C@@H]1NC(=O)[C@H](Cc2ccc(O)cc2)NC(=O)[C@@H](N)CSSC[C@@H](C(=O)N2CSC[C@H]2C(=O)N[C@@H](CC(C)C)C(=O)NCC(N)=O)NC(=O)[C@H](CC(N)=O)NC(=O)[C@H](CCC(N)=O)NC1=O |  |  | 720 | 3.46 | 1180
CC[C@H](C)[C@@H]1NC(=O)[C@H](Cc2ccc(O)cc2)NC(=O)CCSSC[C@@H](C(=O)N2CSC[C@H]2C(=O)N[C@@H](CC(C)C)C(=O)NCC(N)=O)NC(=O)[C@H](CC(N)=O)NC(=O)[C@H](CCC(N)=O)NC1=O |  |  | 2039 | 1.69 | 1538
CC[C@H](C)[C@@H]1NC(=O)[C@H](Cc2ccc(O)cc2)NC(=O)CCSSC[C@@H](C(=O)N2CCC[C@H]2C(=O)N[C@@H](CC(C)C)C(=O)NCC(N)=O)NC(=O)[C@H](CC(N)=O)NC(=O)[C@H](CCC(N)=O)NC1=O |  |  | 975 | 1.44 | 803
CC[C@H](C)[C@@H]1NC(=O)[C@H](Cc2ccc(O)cc2)NC(=O)[C@@H](N)CSSC[C@@H](C(=O)N2CCC[C@H]2C(=O)N[C@@H](CC(C)C)C(=O)NCC(N)=O)NC(=O)[C@H](CC(N)=O)NC(=O)[C@H](CCC(N)=O)NC1=O [OXYTOCIN] |  |  | 507 | 3.1 | 546
